A selection: hits, their analogues and other compounds. The true share with any hit is near 6.3%.
PostGolgi yeast: phenotypic screen on post-Golgi transport, primary screen; inhibition, % at 10 µM; AID 739, 2007; post-Golgi transport phenotypic cell assay; 98,000 tested, 0.9% active;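 further: yeast cells grown in 1536-well plates; yeast grown about 18 h at 30C before absorbance read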
tolC growth inh: growth inhibitors of E. coli tolC mutant, primary screen, strain BW25113 ΔtolC::kan, 384-well. OD615. growth inhibition, % at 10 µM (by protocol). 65,000 tested, 2.2% active. AID 573, 2007;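 active means growth inhibition at or above a cutoff equal to the mean over every tested compound plus 3 SD, cut at about 60% in these data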;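 further: growth measured after 20 h incubation at 37 °C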
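Test system – E. coli BW25113 ΔtolC::kan, tolC deletion mutant strain · Detection – OD at 615 nm · Buffer or medium – LB with kanamycin 50 µg/mL · Times – 20 h compound exposure of bacteria at 37 °C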
E coli WT exp: growth inhibitors of wild-type E. coli, primary screen, strain BW25113, expanded library, OD600; OD600 absorbance; growth inhibition, % at 100 µM; 98,000 tested, 0.15% active; AID 710, 2007;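 active means growth inhibition above about 50% at one test dose, limit read from the data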;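 further: growth measured after 20 h incubation at 37 °C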
PostGolgi ctrl: growth inhibition of yeast control strain, primary screen, counter-screen for post-Golgi transport modulator project | 98,000 tested, 5% active | inhibition, % at 10 µM | efflux-deficient yeast background strain, growth absorbance A615, 16 h
* marks the source's active call; other numbers are inactive results; . = no result given. Unless noted, no stated cut-off is given here; in the data, active means inhibition above about 30%; inactive means the rest.

SMILES	PostGolgi yeast	tolC growth inh	E coli WT exp	PostGolgi ctrl
O=S(=O)(c1cccc2nsnc12)N1CCc2ccccc21	-1.1	13.0	4.0	9.8
CCCCN(CC)S(=O)(=O)c1ccc(C(=O)Nc2nnc(COC)o2)cc1	2.5	88.3*	5.0	15.2
Cc1ccccc1OC1C(=O)N(Cc2ccc3c(c2)OCO3)C1c1sccc1C (stereo unspecified)	-0.8	.	-13.0	9.3
COc1ccc(NS(=O)(=O)c2cc([N+](=O)[O-])ccc2N/N=C\c2c(C)[nH]c3ccccc23)cc1	-0.3	.	-21.0	13.5
O=C(Nc1ccncc1)c1ccccc1F	-7.4	-5.5	1.0	42.4*
COc1ccccc1N1CCN(S(=O)(=O)c2cnc[nH]2)CC1	-2.7	-7.1	-9.0	2.5
Oc1c(C(c2cccs2)N2CCN(c3cccc(Cl)c3)CC2)sc2ncnn12 (stereo unspecified)	4.4	100.0*	3.0	2.2
Cc1ccc2oc(=O)n(CCCOc3ccccc3)c2c1	-2.3	46.6	2.0	10.1
O=C(C1CCCN(S(=O)(=O)c2ccccc2)C1)N1CCCc2ccccc21 (stereo unspecified)	-0.6	2.7	-6.0	35.5*
O=C(O)CSCCC(=O)Nc1ccc(F)cc1	1.9	-10.8	-18.0	3.4
Cn1cccc1/C=C1\CCC/C(=C\c2cccn2C)C1=O	9.5	.	2.0	40.8*
Cc1[nH]nc(SCC(=O)N2CCCCC2)c1[N+](=O)[O-]	7.5	.	6.0	5.3
CCn1c(SCc2nc3ccccc3[nH]2)nnc1-c1ccc(OC)cc1	1.5	.	4.0	0.7
O=C(CSCc1ccccc1)NNC(=S)Nc1cccc(Cl)c1Cl	-6.7	.	7.0	31.4*
N#Cc1c(NC(=O)CSc2nnc(-c3ccccc3O)n2-c2ccccc2)sc2c1CCCC2	24.4	13.8	-5.0	40.0*
O=C(OCC(=O)N1CCN(C(=O)c2ccco2)CC1)c1cn(-c2ccccc2)nc1-c1ccccc1	47.7*	10.1	-5.0	100.7*
COC(=O)C1=C(C)NC(C)=C(C(=O)OC)C1c1cn(-c2ccccc2)nc1-c1ccco1	24.7	52.5	-5.0	68.7*
c1ccc2c3c([nH]c2c1)-c1[nH]ncc1CC3	-2.9	7.3	30.0	1.5
CCOc1cc(CNCCO)cc(Br)c1OCc1cccs1	-10.8	.	11.0	-0.7
Cc1cc(Cl)cc(Cl)c1OCCOc1cccc2cccnc12	-9.5	.	-5.0	31.9*
O=C(CN(Cc1cccs1)C(=O)CN1C(=O)COc2ccccc21)NCc1ccco1	0.6	-6.9	6.0	-1.0
CCCCCOc1ccc(CSC(=N)N)cc1[N+](=O)[O-]	-3.3	.	100.0*	6.4
CC(C)N(Cc1nc(-c2ccccc2)no1)C(=O)c1ccc(Cl)cc1	-0.3	68.2*	-5.0	10.4
CC1CCCCN1Cc1nc2c(c(=O)n(C)c(=O)n2C)n1CCc1ccccc1 (stereo unspecified)	-4.8	.	8.0	37.9*
CCOC(=O)C1=C(C)NC(=O)C(C(N)=O)C12CCCC2 (stereo unspecified)	3.7	.	2.0	7.5
SMILES	PostGolgi yeast	tolC growth inh	E coli WT exp	PostGolgi ctrl
COc1ccc(NC(=O)CN2C(=O)CC(C)(C)S(=O)(=O)c3ccccc32)cc1	-2.0	-3.1	1.0	18.9
CCCN(c1nc(C)cc(OC)n1)S(=O)(=O)c1ccccc1	-4.7	16.9	1.0	24.0
CCN(CC)S(=O)(=O)c1cccc2cc(C(=O)O)c(O)cc12	22.2	.	3.0	6.3
CCC1CCC/C1=N\NC(=O)c1cc(C)[nH]n1 (stereo unspecified)	-1.1	.	5.0	5.7
COc1cc(OC)c(C#N)c(S(=O)Cc2ccccc2)c1 (stereo unspecified)	13.4	0.5	0.0	36.1*
Cc1cccc(NS(=O)(=O)c2ccc(C3CCCCC3)cc2)n1	-2.5	.	8.0	27.0
CCCc1cc(C(=O)N2CCN(c3ccccc3C)CC2)cs1	-10.2	100.0*	-1.0	38.2*
CC(C)CNC(=O)c1ccccc1NC(=O)CSCc1ccccc1	-7.7	.	-13.0	-3.0
c1ccc(Nc2cc(-c3ccccc3)nc3ncnn23)cc1	92.6*	3.7	-4.0	15.3
Cn1c(SCc2nc(-c3ccc(Cl)cc3)no2)nnc1-c1ccco1	3.3	16.8	0.0	28.1
CC(C)COC(=O)c1cc(=O)[nH]c2ccccc12	-19.4	8.3	5.0	8.1
O=C(Nc1ccc(N2CCOCC2)c(Cl)c1)c1ccccc1F	5.8	.	4.0	-0.6
N#Cc1nc(COc2ccccc2F)oc1NCc1ccc(F)cc1	-0.3	28.0	-7.0	17.9
Cc1ccc(-c2nc3ccccc3c(C(=O)NCc3cccs3)c2C)cc1	-2.5	.	-19.0	19.2
Cc1cccc2cc3c(N)c(C(=O)Nc4ccc(N5CCOCC5)cc4)sc3nc12	-0.7	.	-9.0	41.0*
COC(=O)c1nn(-c2ccccc2)c(Sc2ccc(Br)cc2)c1/C=N/O	2.8	.	0.0	9.4
CCOC(=O)CSc1n[nH]c(NC(=O)c2cccc(C(F)(F)F)c2)n1	-1.3	.	-4.0	12.0
CCOc1ccc(CCNC(=O)C2CCC(=O)N2C2CCCCC2)cc1OCC (stereo unspecified)	-2.8	-14.2	2.0	36.4*
COCCN(CCOC)S(=O)(=O)c1ccc(C(=O)Nc2nnc(C3CC3)o2)cc1	7.6	-8.9	-1.0	6.8
COc1ccc(NS(=O)(=O)c2ccc3c(c2)Cc2ccccc2-3)cn1	-2.4	100.0*	-9.0	64.6*
CCOc1cc(S(=O)(=O)Nc2ccccc2CC)ccc1Cl	10.8	.	2.0	59.0*
NC(=O)c1ccc(C(F)(F)F)n(Cc2c(Cl)cccc2Cl)c1=O	7.0	.	-9.0	33.9*
CC(C)c1nc(N2CCN(C(=O)c3ccco3)CC2)c2c3c(sc2n1)CCCC3	3.9	78.7*	3.0	17.6
CCCOc1ccc(C(=O)NCc2cccnc2)cc1	5.8	-6.2	-1.0	32.2*
CC(C)(C)n1nc(-c2ccc(Cl)cc2)c2c(N)ncnc21	1.5	.	-4.0	65.1*
SMILES	PostGolgi yeast	tolC growth inh	E coli WT exp	PostGolgi ctrl
Cn1c(Sc2ccc(Br)cc2)c(C=O)c2ccccc21	-1.6	.	-17.0	31.5*
CCn1c(SCC(=O)Nc2ccc3c(c2)OCO3)nc2c(c1=O)SC(C)C2 (stereo unspecified)	5.6	5.5	-2.0	74.5*
Cc1nc2c(-c3ccc(F)cc3)c(C)nn2c(C)c1CCC(=O)N1CCC(Cc2ccccc2)CC1	5.4	.	-13.0	32.1*
CC(C)COC(=O)c1ccc2c(c1O)C(=O)c1ccccc1C2=O	103.9*	.	-4.0	22.8
C=CCOC(=O)C1=C(C)NC(C)=C(C(=O)OCC=C)C1/C=C/c1ccccc1	-4.2	.	-28.0	28.0
Cc1ccc(CNC(=O)C2CCC(=O)N2C2CCCCC2)cc1 (stereo unspecified)	1.2	-20.3	2.0	0.9
CC(C)NC(=O)CN1CCN(c2ncccn2)CC1	16.4	1.5	4.0	2.6
Cn1c(C(=O)N2CCN(c3cccc(C(F)(F)F)c3)CC2)cc2sccc21	3.5	70.9*	-29.0	48.1*
COc1ccc(N(CC(=O)Nc2cccc(OC)c2)S(=O)(=O)c2c(C)nn(C)c2C)cc1	-4.0	-14.6	1.0	5.2
CCn1c(-c2c[nH]c3ccccc23)n[nH]c1=S	39.8*	-1.8	6.0	-0.3

High-throughput results: PubChem BioAssay, SRMLSC
